The source of these data is ChEMBL document CHEMBL4339195, “Di-aryl Sulfonamide Motif Adds π-Stacking Bulk in Negative Allosteric Modulators of the NMDA Receptor” (ACS Med Chem Lett, 2019).

Test [1] concerns the target T1, Ionotropic glutamate receptor NMDA 1/2D (Rattus norvegicus) (UniProt P35439+Q62645). Kind of test: Negative allosteric modulation of recombinant rat GluN1/GluN2D expressed in Xenopus laevis oocytes assessed as inhibition of glutamate/glycine-induced current response at saturated concentration at -40 mV holding potential by two-electrode voltage clamp method relative to glutamate/glycine. Format: cell-based. Put shortly: (§1)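 Hill fit of the composite concentration-response curve in oocytes, with agonist 100 µM glutamate plus 30 µM glycine. Residual response in saturating compound is either fixed at 0 or fitted. 8-16 oocytes from 2-3 frogs.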
(In two-electrode clamp one electrode senses voltage and the other passes current.)

The target of test [2] is Ionotropic glutamate receptor NMDA 1/2D (Rattus norvegicus, UniProt P35439+Q62645). In words: Negative allosteric modulation of recombinant rat GluN1/GluN2D expressed in Xenopus laevis oocytes assessed as inhibition of glutamate/glycine-induced current response at -40 mV holding potential by two-electrode voltage clamp method. The format is cell-based. An outline of the steps:
(§2)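 Oocytes recorded while the drug is co-applied with a maximally effective 100 µM glutamate plus 30 µM glycine. Response is expressed as percent of the glutamate/glycine control. IC50 comes from a Hill fit to the average composite concentration-response curve. 8-16 oocytes from 2-3 frogs per compound and receptor.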

The target in test [3] is T2, Glutamate NMDA receptor; Grin1/Grin2c (Rattus norvegicus) (UniProt P35439+Q00961). In words: Negative allosteric modulation of recombinant rat GluN1/GluN2C expressed in Xenopus laevis oocytes assessed as inhibition of glutamate/glycine-induced current response at saturated concentration at -40 mV holding potential by two-electrode voltage clamp method relative to glutamate/glycine. The format is cell-based. Put shortly:
as §1

Test [4] addresses T2, Glutamate NMDA receptor; Grin1/Grin2c (Rattus norvegicus). In words: Negative allosteric modulation of recombinant rat GluN1/GluN2C expressed in Xenopus laevis oocytes assessed as inhibition of glutamate/glycine-induced current response at 30 uM at -40 mV holding potential by two-electrode voltage clamp method relative to glutamate/glycine. Format: cell-based. The settings on record: for residual activity: values are per cent of control. An outline of the steps:
as §2

For test [5], the target named is Glutamate NMDA receptor; Grin1/Grin2c (Rattus norvegicus, UniProt P35439+Q00961). In words: Negative allosteric modulation of recombinant rat GluN1/GluN2C expressed in Xenopus laevis oocytes assessed as inhibition of glutamate/glycine-induced current response at -40 mV holding potential by two-electrode voltage clamp method. The format is cell-based. An outline of the steps: as §2

The target in test [6] is T1, Ionotropic glutamate receptor NMDA 1/2D (Rattus norvegicus). Kind of test: Negative allosteric modulation of recombinant rat GluN1/GluN2D expressed in Xenopus laevis oocytes assessed as inhibition of glutamate/glycine-induced current response at 30 uM at -40 mV holding potential by two-electrode voltage clamp method relative to glutamate/glycine. Format: cell-based. Conditions: for residual activity: values are per cent of control. An outline of the steps: as §2

Test [7] deals with T2, Glutamate NMDA receptor; Grin1/Grin2c (Rattus norvegicus). In words: Potency index, ratio of NP11999 IC50 to test compound IC50 for negative allosteric modulation of recombinant rat GluN1/GluN2C expressed in Xenopus laevis oocytes assessed as inhibition of glutamate/glycine-induced current response. Format: cell-based.
The target in test [8] is T1, Ionotropic glutamate receptor NMDA 1/2D (Rattus norvegicus). In words: Potency index, ratio of NP11999 IC50 to test compound IC50 for negative allosteric modulation of recombinant rat GluN1/GluN2D expressed in Xenopus laevis oocytes assessed as inhibition of glutamate/glycine-induced current response. The format is cell-based.
Test [9] addresses Glutamate NMDA receptor; Grin1/Grin2a (Rattus norvegicus) (UniProt P35439+Q00959). In words: Negative allosteric modulation of recombinant rat GluN1/GluN2A expressed in Xenopus laevis oocytes assessed as residual glutamate/glycine-induced current response at 30 uM at -40 mV holding potential by two-electrode voltage clamp method relative to glutamate/glycine.
The target in test [10] is T1, Ionotropic glutamate receptor NMDA 1/2D (Rattus norvegicus). Kind of test: Negative allosteric modulation of recombinant rat GluN1/GluN2D expressed in Xenopus laevis oocytes assessed as residual glutamate/glycine-induced current response at 10 uM at -40 mV holding potential by two-electrode voltage clamp method relative to glutamate/glycine.
Test [11] concerns the target T2, Glutamate NMDA receptor; Grin1/Grin2c (Rattus norvegicus). In words: Negative allosteric modulation of recombinant rat GluN1/GluN2C expressed in Xenopus laevis oocytes assessed as remaining glutamate/glycine-induced current response at 10 uM at -40 mV holding potential by two-electrode voltage clamp method relative to glutamate/glycine.

What is called inhibition is how much of the control response was suppressed. What is called IC50 is the concentration needed to halve the response being measured. `CCN(CC)C(=O)Oc1ccc(C(=O)Nc2ccc(CNS(=O)(=O)c3ccccc3)cc2)cc1`: the inhibition worked out at 27% in test [1] and 41% in [3]. For the same compound, the IC50 in test [2] came to 10 µM; in test [5], 22 µM. In addition, the results for the residual activity in [4] and in test [6] were 42% and 20%, respectively.
For `CCN(CC)C(=O)Oc1ccc(C(=O)Nc2ccc(CCNS(=O)(=O)c3cccnc3)cc2)cc1`, the inhibition in test [1] and in [3] was 0% throughout. Also, the IC50 was determined as 5.1 µM in [2] and 12 µM in test [5]. The results for the residual activity in test [4] and in [6] were 37% and 26%, respectively.
Regarding `CCN(CC)C(=O)Oc1ccc(C(=O)Nc2cccc(CNS(=O)(=O)c3cccnc3)c2)cc1`, the inhibition in test [1] and in test [3] was 0% each time. Also, the IC50 in test [2] was found to be 23 µM; in test [5] it was 34 µM. Further, the results for the residual activity in test [4] and in test [6] were 52% and 42%, respectively.
With `CCN(CC)C(=O)Oc1ccc(C(=O)Nc2ccc(CCNS(=O)(=O)c3ccc(F)c(Cl)c3)cc2)cc1`, the inhibition turned out to be 0% in test [1], 0% in test [3], 21% in test [4] and 26% in test [6].
Turning to `CCN(CC)C(=O)Oc1ccc(C(=O)Nc2ccc(CCNS(=O)(=O)c3ccccc3)cc2)cc1`, the inhibition in test [1] stood at 0%; in [3] it was 0%; in test [4], 23%; in test [6], 33%.
For the compound `CCN(CC)C(=O)Oc1ccc(C(=O)Nc2ccc(CNS(=O)(=O)c3cccnc3)cc2)cc1`, the inhibition in test [1] and in test [3] was 0% each time. Moreover, the IC50 in [2] amounted to 24 µM; in [5], 35 µM. The residual activity was determined as 58% in test [4] and 45% in [6].
On to `CCN(CC)C(=O)Oc1ccc(C(=O)Nc2cccc(C(=O)Nc3ccccc3)c2)cc1`, for which, in [2], the IC50 amounted to 8 µM.
For `CCN(CC)C(=O)Oc1ccc(C(=O)Nc2cccc(CCNS(=O)(=O)c3ccc(F)c(Cl)c3)c2)cc1`, the inhibition in test [1] and in [3] was 0% each time. The Ratio IC50 in test [7] and in test [8] was less than 6 in each case. The IC50 in test [2] stood at 1.3 µM; in test [5], 2.4 µM. Besides, the residual activity was determined as 41% in test [4] and 28% in test [6].
As to `CCN(CC)C(=O)Oc1ccc(C(=O)Nc2ccc(C(=O)Nc3ccccc3)cc2)cc1`, in test [2], the IC50 is more than 100 µM.
In the case of `CCN(CC)C(=O)Oc1ccc(C(=O)Nc2cccc(CCNC(=O)c3ccccc3)c2)cc1`, the IC50 in test [2] was 29 µM; in test [5] it was 37 µM. The residual activity in [9] turned out to be 82%; in test [4] it was 56%; in [6], 49%.
With `CCN(CC)C(=O)Oc1ccc(C(=O)Nc2ccccc2)cc1`, the residual activity in test [10] was 37%; in test [11], 49%. Moreover, the IC50 was 5.8 to 6 µM in test [2] and 8.6 µM in [5].
With `O=C(NCc1ccc(C(=O)NNC(=O)c2ccccc2)cc1)c1ccc(F)c(Cl)c1`, in test [9], the residual activity was found to be 102%.
Regarding `CCN(CC)C(=O)Oc1ccc(C(=O)Nc2cccc(CNS(=O)(=O)c3ccccc3)c2)cc1`, the inhibition in [1] and in test [3] was 0% throughout. Besides, the IC50 in test [2] was 29 µM; in test [5], 45 µM. Besides, the residual activity in test [4] was determined as 60%; in test [6], 46%.
On to `CCN(CC)C(=O)Oc1ccc(C(=O)Nc2cccc(CCNS(=O)(=O)c3cccnc3)c2)cc1`, for which the inhibition in test [1] and in test [3] was 0% throughout. Also, the Ratio IC50 in test [7] and in test [8] was less than 6 each time. Further, the IC50 in test [2] stood at 2.7 µM; in test [5], 3.2 µM. The residual activity in [4] was 8.5%; in test [6] it was 8.6%.
